Test results: ChEMBL document CHEMBL4190216, “Asymmetric 1,5-diarylpenta-1,4-dien-3-ones: Antiproliferative activity in prostate epithelial cell models and pharmacokinetic studies” (Eur J Med Chem, 2017)
pIC50: −log10 of the molar value.

What was measured:
PC-3 [1] = assay: Antiproliferative activity against human PC3 cells assessed as decrease in cell viability after 3 days by WST assay; type: functional, cell-based; details: PC-3, 72 h
Outline: (§1)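 Cells were seeded at 3,200 per well. PC-3 and LNCaP were grown in RPMI-1640 and DU-145 in EMEM, each with 10% FBS and 1% penicillin/streptomycin, at 37 °C and 5% CO2. Cells were exposed for 3 days to at least five concentrations, with DMSO as vehicle control. WST-1 reagent was then added for 3 h at 37 °C and absorbance read at 430 nm. IC50 came from linear inhibition, averaged over triplicates.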

DU-145 [2] = assay: Antiproliferative activity against human DU145 cells assessed as decrease in cell viability after 3 days by WST assay; type: functional, cell-based; details: DU-145, 72 h; outline: as §1
LNCaP [3] = assay: Antiproliferative activity against human LNCAP cells assessed as decrease in cell viability after 3 days by WST assay; type: functional, cell-based; details: 72 h; outline: as §1
PC-3 [4] = assay: Potency index, ratio of curcumin IC50 to test compound IC50 for human PC3 cells; type: functional
DU-145 [5] = assay: Potency index, ratio of curcumin IC50 to test compound IC50 for human DU145 cells; type: functional
LNCaP [6] = assay: Potency index, ratio of curcumin IC50 to test compound IC50 for human LNCAP cells; type: functional
PWR-1E [7] = assay: Antiproliferative activity against human PWR-1E cells expressing androgen receptor and PSA assessed as decrease in cell viability after 3 days by WST assay; type: functional, cell-based; details: 72 h
Outline: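 Non-malignant prostate epithelial PWR-1E (adenovirus 12/SV40-immortalized) was seeded at 5,000 per well. Cells were exposed for 3 days at 37 °C in a CO2 incubator to at least five concentrations, with DMSO as vehicle control. WST-1 reagent was then added for 3 h at 37 °C and absorbance read at 430 nm. IC50 came from linear inhibition, as the mean of triplicate determinations.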

PWR-1E [8] = assay: Potency index, ratio of curcumin IC50 to test compound IC50 for human PWR-1E cells expressing androgen receptor and PSA; type: functional
[9] = Drug level in human liver microsomes treated with (1E,4E)-1-(1-Ethyl1H-benzo[d]imidazol-2-yl)-5-(2-methyl-4-(trifluoromethyl)thiazol-5-yl)penta-1,4-dien-3-one at 10 mM after 60 mins by UHPLC analysis; type: ADME, microsome; details: 1 h
Outline: (§2)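 Pooled human liver microsomes in potassium phosphate buffer (pH 7.4) with NADPH solutions A and B were preincubated for 5 min at 37 °C. Compound was then added from a 10 mM stock (3 μL into 300 μL total) and incubated 60 min at 37 °C. Reactions were quenched with an equal volume of methanol and centrifuged (10,000 × g, 4 min, 4 °C). Supernatant went to UHPLC–high-resolution MS for metabolite identification.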

[10] = Retention time of the compound; type: physicochemical
[11] = Drug level in human liver microsomes treated with (1E,4E)-1-(1-(sec-Butyl)1H-imidazol-2-yl)-5-(2-methyl-4-(trifluoromethyl)thiazol-5-yl)penta-1,4-dien-3-one at 10 mM after 60 mins by UHPLC analysis; type: ADME, microsome; outline: as §2

Structure (SMILES)	pIC50 (PC-3 [1])	pIC50 (DU-145 [2])	pIC50 (LNCaP [3])	Ratio IC50 (PC-3 [4])	Ratio IC50 (DU-145 [5])	Ratio IC50 (LNCaP [6])	pIC50 (PWR-1E [7])	Ratio IC50 (PWR-1E [8])	Drug metabolism [9]	Retention_time [10]	Drug metabolism [11]
Cn1cc(Br)c(/C=C/C(=O)/C=C/c2ccccn2)n1	6.51	6.30	6.66	82	53	62	7.00	89			
CCC(C)n1ccnc1/C=C/C(=O)/C=C/c1nc2ccccc2n1C(C)CC (stereo not drawn)	6.62	6.46	6.48	106	75	41					
CCC(C)n1ccnc1/C=C/C(=O)/C=C/c1ccc(OC)c(OC)c1 (stereo not drawn)	5.88	6.07	6.04	19	31	15					
CC(C)Cn1ccnc1/C=C/C(=O)/C=C/c1nc2ccccc2n1CC(C)C	6.70	6.43	6.25	127	71	24					
CC(C)n1ccnc1/C=C/C(=O)/C=C/c1cnc(N2CCOCC2)s1	5.64	5.88	5.85	11	20	10					
CC(C)n1ccnc1/C=C/C(=O)/C=C/c1nc2ccccc2n1C(C)C	6.74	6.89	6.59	141	138	52	7.52	293			
CCCn1c(/C=C/C(=O)/C=C/c2ccccn2)nc2ccccc21	6.60	6.49	6.77	102	82	80	7.70	443			
CC(C)n1ccnc1/C=C/C(=O)/C=C/c1cnc(N2CCCC2)s1	5.16	5.43	5.39	4	7	3					
Cc1cc(/C=C/C(=O)/C=C/c2ccccn2)no1	6.35	6.15	6.51	57	38	44					
O=C(/C=C/c1ccccn1)/C=C/c1nccs1	6.26	5.95	6.35	46	23	30					
CCC(C)n1ccnc1/C=C/C(=O)/C=C/c1conc1C (stereo not drawn)	6.43	6.12	6.62	69	35	57					
COc1cc(/C=C/C(=O)CC(=O)/C=C/c2ccc(O)c(OC)c2)ccc1O [CURCUMIN]							5.05				
CCC(C)n1ccnc1/C=C/C(=O)/C=C/c1ccccn1 (stereo not drawn)	6.52	6.47	6.62	85	77	57	6.77	52			
CCn1c(/C=C/C(=O)/C=C/c2ccccn2)nc2ccccc21	6.64	6.34	6.92	111	57	113	7.40	221			
CCCC(C)n1ccnc1/C=C/C(=O)/C=C/c1nc2ccccc2n1C(C)CCC (stereo not drawn)	6.85	6.55	6.43	182	94	37	7.40	221			
CCCn1c(/C=C/C(=O)/C=C/c2sc(C)nc2C(F)(F)F)nc2ccccc21	6.26	6.08	6.34	46	31	30					
CCC(C)n1ccnc1/C=C/C(=O)/C=C/c1cc(C)on1 (stereo not drawn)	6.51	6.28	6.62	82	50	57	6.96	81			
CCn1c(/C=C/C(=O)/C=C(\O)c2sc(C)nc2C(F)(F)F)nc2ccccc21									Metabolite_Detected	4.66 min	

Structure (SMILES)	pIC50 (PC-3 [1])	pIC50 (DU-145 [2])	pIC50 (LNCaP [3])	Ratio IC50 (PC-3 [4])	Ratio IC50 (DU-145 [5])	Ratio IC50 (LNCaP [6])	pIC50 (PWR-1E [7])	Ratio IC50 (PWR-1E [8])	Drug metabolism [9]	Retention_time [10]	Drug metabolism [11]
CCC(C)n1ccnc1/C=C/C(=O)/C=C/c1cccc(C)n1 (stereo not drawn)	6.59	6.54	6.59	98	90	52	6.89	68			
COc1ccc(/C=C/C(=O)/C=C/c2ccccn2)cc1OC	5.77	5.69	5.75	15	13	8					
Cn1c(/C=C/C(=O)/C=C/c2ccccn2)nc2ccccc21	6.25	6.17	6.74	45	39	76					
Cc1cccc(/C=C/C(=O)/C=C/c2ccccn2)n1	6.27	6.20	6.52	47	42	45					
CCCCn1ccnc1/C=C/C(=O)/C=C/c1nc2ccccc2n1CCCC	6.72	6.51	6.40	134	85	34					
CCC(C)n1ccnc1/C=C/C(=O)/C=C/c1cc(OC)c(OC)c(OC)c1 (stereo not drawn)	6.14	6.17	6.18	35	39	21					
Cc1nc(C(F)(F)F)c(/C=C/C(=O)/C=C/c2nc3ccccc3n2C(C)C)s1	6.47	6.24	6.52	75	46	45	7.30	177			
COc1cc(/C=C/C(=O)/C=C/c2ccccn2)cc(OC)c1OC	6.08	6.08	6.40	30	32	34					
Cc1nc(C(F)(F)F)c(/C=C/C(=O)/C=C/c2nc3ccccc3n2C)s1	6.32	6.11	6.47	53	34	40					
CCC(C)n1ccnc1/C=C/C(=O)/C=C/c1nccs1 (stereo not drawn)	6.41	6.38	6.77	64	62	80	6.85	63			
CCC(C)n1cc(O)nc1/C=C/C(=O)/C=C/c1sc(C)nc1C(F)(F)F (stereo not drawn)										3.32 min	Metabolite_Detected
CCC(C)n1ccnc1/C=C/C(=O)/C=C(\O)c1sc(C)nc1C(F)(F)F (stereo not drawn)										3.97 min	Metabolite_Detected
CC(C)n1ccnc1/C=C/C(=O)/C=C/c1cnc(N2CCCCC2)s1	5.47	5.59	5.66	8	10	6					
CCC(C)n1ccnc1/C(O)=C/C(=O)/C=C/c1sc(C)nc1C(F)(F)F (stereo not drawn)										3.7 min	Metabolite_Detected
CCn1c(/C(O)=C/C(=O)/C=C/c2sc(C)nc2C(F)(F)F)nc2ccccc21									Metabolite_Detected	4.54 min	
CCC(C)n1ccnc1/C=C/C(=O)/C=C/c1nn(C)cc1Br (stereo not drawn)	6.48	6.55	6.51	76	94	44	6.85	63			
Cc1nc(-c2ccncc2)sc1/C=C/C(=O)/C=C/c1nccn1C(C)C	6.10	6.18	6.27	32	40	25					
CC(C)CCn1ccnc1/C=C/C(=O)/C=C/c1nc2ccccc2n1CCC(C)C	6.68	6.11	6.03	121	34	41					
